Reference: ChEMBL document CHEMBL1124248, “Preparation and antischistosomal and antitumor activity of hycanthone and some of its congeners. Evidence for the mode of action of hycanthone” (1988)
Where “and” joins values, the source holds several entries; their conditions need not be identical. Equal entries are not always repeated.

Tests used:
Schistosoma mansoni [1] = test: Incorporation of 1.4 M*10e6 [3H]uridine in hycanthone(HC) resistant Schistosoma mansoni; assay type: functional
Method in brief: (§1)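 Adult HC-resistant S. mansoni were treated in vitro, and [3H]uridine incorporation by the worms was measured. Values are % of control. Concentrations are given in M × 10^6.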

HeLa [2] = test: Incorporation of 10e-5 M [3H]uridine in HeLa cells in presence of HC measured as as TCA precipitable radioactivity compared with non treated controls; assay type: functional, cell-based; conditions: Homo sapiens
Method in brief: (§2)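 HeLa cells (10^6 per duplicate tube) were incubated 1 h with drug. [3H]uridine was then added and incubation continued 1 h with drug present. Cells were washed with cold saline and precipitated with 10% TCA. Precipitates were collected on glass filters, TCA-washed and counted. Values are % TCA-precipitable radioactivity versus untreated controls.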

Nucleic Acid [3] = test: In vitro binding of [3H]HC to calf thymus DNA; assay type: nucleic-acid assay; conditions: Bos taurus
Method in brief: (§3)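 0.02 µCi of 3H-labelled drug was added to 50 µg calf thymus DNA in 20 µL of 0.1 M citrate-phosphate buffer, pH 7. Incubated 1.5 h at 37 °C in the dark, diluted to 0.1 mL saline and dialyzed against saline at 4 °C for up to 4 days. Duplicate 10 µL samples taken from inside the bags at intervals were counted directly, or after TCA precipitation.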

Nucleic Acid [4] = test: In vitro binding of [3H]HC to calf thymus DNA was measured after 3 days; assay type: nucleic-acid assay; conditions: Bos taurus; method in brief: as §3
Nucleic Acid [5] = test: Binding of 1x 10e-5 M [3H]HC to HeLa DNA; assay type: nucleic-acid assay; conditions: Homo sapiens
Method in brief: (§4)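 HeLa cells exposed 1 h to [3H]-labelled drug, washed three times with saline, then held 30 min at 37 °C in drug-free medium. After a 2 h digestion at 37 °C, crude DNA was ethanol-precipitated, purified on a CsCl density gradient, dialyzed and reprecipitated. DNA was quantified by A260. An aliquot was treated with DNase, and DNase-sensitive radioactivity was expressed as drug molecules per base pair.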

Schistosoma mansoni [6] = test: Incorporation of 0.7 M *10e6 [3H]uridine in hycanthone(HC) sensitive Schistosoma mansoni; assay type: functional
Nucleic Acid [7] = test: In vitro binding of [3H]HC to calf thymus DNA was measured after 1 day; assay type: nucleic-acid assay; conditions: Bos taurus; method in brief: as §3
Nucleic Acid [8] = test: Binding of 1x 10e-4 M [3H]HC to HeLa DNA; assay type: nucleic-acid assay; conditions: Homo sapiens; method in brief: as §4
Nucleic Acid [9] = test: In vitro binding of [3H]-HC to calf thymus DNA after precipitation with alcohol and TCA was measured after 3 days; assay type: nucleic-acid assay; conditions: Bos taurus; method in brief: as §3
Nucleic Acid [10] = test: In vitro binding of [3H]HC to calf thymus DNA after precipitation with alcohol and TCA was measured after 4 day; assay type: nucleic-acid assay; conditions: Bos taurus; method in brief: as §3
Nucleic Acid [11] = test: In vitro binding of [3H]HC to calf thymus DNA was measured after 4 day; assay type: nucleic-acid assay; conditions: Bos taurus; method in brief: as §3
Mus musculus [12] = test: In vivo antitumor activity against p-388 lymphocytic leukemia in mice at 60 mg/kg; assay type: functional
Method in brief: (§5)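 Murine P388 lymphocytic leukemia model tested by the National Cancer Institute. Compound given once daily for 9 days; activity expressed as T/C.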

Schistosoma mansoni [13] = test: Day 50% survival of worms in culture of HC sensitive Schistosoma mansoni; assay type: functional
Nucleic Acid [14] = test: In vitro binding of [3H]HC to calf thymus DNA after precipitation with alcohol and TCA was measured after 2 day; assay type: nucleic-acid assay; conditions: Bos taurus; method in brief: as §3
Nucleic Acid [15] = test: In vitro binding of [3H]HC to calf thymus DNA was measured after 2 days; assay type: nucleic-acid assay; conditions: Bos taurus; method in brief: as §3
Nucleic Acid [16] = test: In vitro binding of [3H]HC to calf thymus DNA was measured after 2 hours; assay type: nucleic-acid assay; conditions: Bos taurus; method in brief: as §3
HeLa [17] = test: Incorporation of 2*10e-5 M [3H]-uridine in HeLa cells in absence of HC measured as as TCA precipitable radioactivity compared with non treated controls; assay type: functional, cell-based; conditions: Homo sapiens
Method in brief: (§6)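 HeLa cells (10^6 per duplicate tube) were exposed to drug for 1 h, washed three times with medium, then held 2 h in drug-free medium. [3H]uridine was added for 1 h. Cells were precipitated with 10% TCA, and precipitates were filter-collected and counted. Values are % TCA-precipitable radioactivity versus untreated controls.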

Nucleic Acid [18] = test: In vitro binding of [3H]HC to calf thymus DNA after precipitation with alcohol and TCA was measured after 1 day; assay type: nucleic-acid assay; conditions: Bos taurus; method in brief: as §3
HeLa [19] = test: Incorporation of 10e-5 M [3H]uridine in HeLa cells in absence of HC measured as as TCA precipitable radioactivity compared with non treated controls; assay type: functional, cell-based; conditions: Homo sapiens; method in brief: as §6
Schistosoma mansoni [20] = test: Day 50% survival of worms in culture of HC resistant Schistosoma mansoni; assay type: functional
Method in brief: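 Adult HC-resistant S. mansoni were exposed in vitro and kept in culture. The value is the day by which 50% of worms were dead. Cultures were ended at different times in different experiments. Concentrations are given in M × 10^6.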

Nucleic Acid [21] = test: In vitro binding of [3H]HC to calf thymus DNA after precipitation with alcohol and TCA was measured after 2 hours; assay type: nucleic-acid assay; conditions: Bos taurus; method in brief: as §3
Nucleic Acid [22] = test: Binding of 5x 10e-4 M [3H]HC to HeLa DNA; assay type: nucleic-acid assay; conditions: Homo sapiens; method in brief: as §4
[23] = (§7) Total radioactivity of [3H]HC was evaluated after 3 days; assay type: functional
Method in brief: (§8)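 3H-labelled drug (0.02 µCi) was mixed with 50 µg calf thymus DNA in 0.1 M citrate-phosphate buffer, pH 7, and incubated in the dark for 1.5 h at 37 °C. The mix was diluted in saline and dialysed against saline at 4 °C. Duplicate samples drawn from inside the bags at intervals up to 4 days were counted directly.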

[24] = Total radioactivity of [3H]HC was evaluated after 2 hours; assay type: functional; method in brief: as §8
[25] = Total radioactivity of [3H]HC was evaluated after 2 hr; assay type: functional; method in brief: as §8
Schistosoma mansoni [26] = test: Incorporation of 1.4 M*10e6 [3H]uridine in hycanthone(HC) sensitive Schistosoma mansoni; assay type: functional
HeLa [27] = test: Incorporation of 2*10e-5 M [3H]uridine in HeLa cells in presence of HC measured as as TCA precipitable radioactivity compared with non treated controls; assay type: functional, cell-based; conditions: Homo sapiens; method in brief: as §2
Nucleic Acid [28] = test: In vitro binding of [3H]HC to calf thymus DNA after precipitation with alcohol and TCA was measured; assay type: nucleic-acid assay; conditions: Bos taurus; method in brief: as §3
[29] = as §7; assay type: functional; method in brief: as §8; remark: listed apart in the source
HeLa [30] = test: Incorporation of [3H]uridine in HeLa cells after 2x10e-5 M HC measured as as TCA precipitable radioactivity compared with non treated controls; conditions: Homo sapiens
Schistosoma mansoni [31] = test: Incorporation of 5.5M*10e6 [3H]uridine in hycanthone(HC) sensitive Schistosoma mansoni; assay type: functional
Schistosoma mansoni [32] = test: Incorporation of 5.5 M*10e6 [3H]uridine in hycanthone(HC) resistant Schistosoma mansoni; assay type: functional; method in brief: as §1
Schistosoma mansoni [33] = test: Incorporation of 1.1 M *10e6 [3H]uridine in hycanthone(HC) sensitive Schistosoma mansoni; assay type: functional
Mus musculus [34] = test: In vivo antitumor activity against p-388 lymphocytic leukemia in mice at 25 mg/kg; assay type: functional; method in brief: as §5
Mus musculus [35] = test: In vivo antitumor activity against p-388 lymphocytic leukemia in mice at 12.5 mg/kg; assay type: functional; method in brief: as §5
Schistosoma mansoni [36] = test: Incorporation of 1.1 M *10e6 [3H]uridine in hycanthone(HC) resistant Schistosoma mansoni; assay type: functional; method in brief: as §1
Mus musculus [37] = test: In vivo antitumor activity against p-388 lymphocytic leukemia in mice at 3.12 mg/kg; assay type: functional; method in brief: as §5
Mus musculus [38] = test: In vivo antitumor activity against p-388 lymphocytic leukemia in mice at 6.25 mg/kg; assay type: functional; method in brief: as §5
Mus musculus [39] = test: In vivo antitumor activity against p-388 lymphocytic leukemia in mice at 20 mg/kg; assay type: functional; method in brief: as §5
Schistosoma mansoni [40] = test: Incorporation of 6M*10e6 [3H]uridine in hycanthone(HC) resistant Schistosoma mansoni; assay type: functional; method in brief: as §1
Schistosoma mansoni [41] = test: Incorporation of 1.2 M *10e6 [3H]uridine in hycanthone(HC) sensitive Schistosoma mansoni; assay type: functional
Mus musculus [42] = test: In vivo antitumor activity against p-388 lymphocytic leukemia in mice at 5 mg/kg; assay type: functional; method in brief: as §5
Schistosoma mansoni [43] = test: Incorporation of 6M*10e6 [3H]uridine in hycanthone(HC) sensitive Schistosoma mansoni; assay type: functional
Schistosoma mansoni [44] = test: Incorporation of 1.2 M *10e6 [3H]uridine in hycanthone(HC) resistant Schistosoma mansoni; assay type: functional; method in brief: as §1
Mus musculus [45] = test: In vivo antitumor activity against p-388 lymphocytic leukemia in mice at 2.5 mg/kg; assay type: functional; method in brief: as §5
Mus musculus [46] = test: In vivo antitumor activity against p-388 lymphocytic leukemia in mice at 10 mg/kg; assay type: functional; method in brief: as §5

CCN(CC)CCNc1ccc(CO)c2sc3ccccc3c(=O)c12 [HYCANTHONE]
Control (Schistosoma mansoni [1]): 98%
Radioactivity (HeLa [2]): 32%
Radioactivity (Nucleic Acid [3]): 235000 c.p.m.
Radioactivity (Nucleic Acid [4]): 1600 c.p.m.
Drug mol/base pair (Nucleic Acid [5]): < 4e-08
Control (Schistosoma mansoni [6]): 20%
Radioactivity (Nucleic Acid [7]): 3460 c.p.m.
Drug mol/base pair (Nucleic Acid [8]): < 4e-08
Radioactivity (Nucleic Acid [9]): 265 c.p.m.
Radioactivity (Nucleic Acid [10]): 200 c.p.m.
Radioactivity (Nucleic Acid [11]): 1100 c.p.m.
T/C (Mus musculus [12]): 165
Effect (Schistosoma mansoni [13]): 7 days
Radioactivity (Nucleic Acid [14]): 275 c.p.m.
Radioactivity (Nucleic Acid [15]): 2300 c.p.m.
Radioactivity (Nucleic Acid [16]): 50000 c.p.m.
Radioactivity (HeLa [17]): 68%
Radioactivity (Nucleic Acid [18]): 330 c.p.m.
Radioactivity (HeLa [19]): 88%
Effect (Schistosoma mansoni [20]): >12 days
Radioactivity (Nucleic Acid [21]): 430 c.p.m.
Drug mol/base pair (Nucleic Acid [22]): 7e-07
Radioactivity [23]: 62 c.p.m.
Radioactivity [24]: 20500 c.p.m.
Radioactivity [25]: 100 c.p.m.
Control (Schistosoma mansoni [26]): 30%
Radioactivity (HeLa [27]): 37%
Radioactivity (Nucleic Acid [28]): 350 c.p.m.
Radioactivity [29]: 700 c.p.m.
Radioactivity (HeLa [30]): 68%

CCCCNC(=O)OCc1ccc(NCCN(CC)CC)c2c(=O)c3ccccc3sc12
Control (Schistosoma mansoni [31]): 31%
Control (Schistosoma mansoni [32]): 100%
Control (Schistosoma mansoni [33]): 34%
Effect (Schistosoma mansoni [13]): >12 days
T/C (Mus musculus [34]): 129%
T/C (Mus musculus [35]): 104%
Control (Schistosoma mansoni [36]): 100%
T/C (Mus musculus [37]): 119%
T/C (Mus musculus [38]): 135%

CCN(CC)CCNc1ccc(COC(=O)OC)c2sc3ccccc3c(=O)c12
T/C (Mus musculus [39]): 122%
Effect (Schistosoma mansoni [13]): 7 days and 6 days
Control (Schistosoma mansoni [40]): 28%
Effect (Schistosoma mansoni [20]): 13 days and 6 days
Control (Schistosoma mansoni [41]): 32%
T/C (Mus musculus [42]): 124%
Control (Schistosoma mansoni [43]): 6%
Control (Schistosoma mansoni [44]): 80%
T/C (Mus musculus [45]): 118%
T/C (Mus musculus [46]): 124%
